Test results taken from publication PMC7609460 (Heliyon, 2020).

What was measured:
Assay type in all cases: cell-based
[1] = test system: CCRF-CEM leukemia cells; assay: Resazurin reduction assay; conditions: Homo sapiens, 72 h
Summary of the method: (§1)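 Resazurin reduction read after 72 h at 37 °C in humidified 5% CO2; fluorescence at 544 nm excitation and 590 nm emission. Test samples were dissolved in DMSO (final ≤0.1%). IC50 is the concentration that gives 50% inhibition of proliferation, derived by linear regression. Degree of resistance is IC50 in the resistant line divided by IC50 in its parental line. Selectivity index is IC50 in AML12 divided by IC50 in HepG2.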

[2] = test system: CEM/ADR5000 leukemia cells (P-glycoprotein-overexpressing); assay: Resazurin reduction assay; conditions: for IC50: Homo sapiens, ADR5000, 72 h; for Degree of resistance: ratio IC50 CEM/ADR5000 / IC50 CCRF-CEM
Summary of the method: as §1

[3] = test system: MDA-MB-231-pcDNA breast adenocarcinoma cells; assay: Resazurin reduction assay; conditions: 72 h
Summary of the method: as §1

[4] = test system: MDA-MB-231-BCRP breast adenocarcinoma cells; assay: Resazurin reduction assay; conditions: for IC50: MDA-MB-231/BCRP, 72 h
Summary of the method: as §1

[5] = test system: HCT116 (p53+/+) colon cancer cells; assay: Resazurin reduction assay; conditions: Homo sapiens, HCT-116, 72 h
Summary of the method: as §1

[6] = test system: HCT116 (p53-/-) colon adenocarcinoma cells; assay: Resazurin reduction assay; conditions: for IC50: Homo sapiens, HCT-116, 72 h; for Degree of resistance: ratio IC50 HCT116 (p53-/-) / IC50 HCT116 (p53+/+)
Summary of the method: as §1

[7] = test system: U87MG glioblastoma cells; assay: Resazurin reduction assay; conditions: Homo sapiens, U-87 MG, 72 h
Summary of the method: as §1

[8] = test system: U87MG.ΔEGFR glioblastoma cells; assay: Resazurin reduction assay; conditions: for IC50: 72 h; for Degree of resistance: ratio IC50 U87MG.ΔEGFR / IC50 U87MG
Summary of the method: as §1

[9] = test system: HepG2 hepatocarcinoma cells; assay: Resazurin reduction assay; conditions: Homo sapiens, HepG2, 72 h
Summary of the method: as §1

[10] = test system: normal AML12 hepatocytes; assay: Resazurin reduction assay; conditions: for IC50: Mus musculus, AML12, 72 h; for Selectivity index: ratio IC50 AML12 hepatocytes / IC50 HepG2
Summary of the method: as §1

[11] = test system: CCRF-CEM cells; assay: Flow cytometric analysis of ROS production; conditions: 24 h, 50 μM, non-treated cells 0.6%
[12] = test system: CCRF-CEM cells; assay: Cell cycle distribution by flow cytometry; conditions: 24 h treatment
Summary of the method: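 CCRF-CEM cells (1×10^6) were treated for 24 h under standard culture conditions with various concentrations of test sample, or with DMSO (0.1% final) as control. Cell-cycle phases were read by flow cytometry from propidium iodide fluorescence of individual nuclei. At least three independent experiments, each with three repetitions.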

Row | SMILES | IC50 [1] | IC50 [2] | Degree of resistance [2] | IC50 [3] | IC50 [4] | IC50 [5] | IC50 [6] | IC50 [7] | IC50 [8] | IC50 [9] | IC50 [10] | Selectivity index [10] | Degree of resistance [6] | Degree of resistance [8] | ROS levels [11] | Degree of resistance ([4]; ratio IC50 MDA-MB-231-BCRP / IC50 MDA-MB-231-pcDNA) | cell cycle arrest phase [12]
1 | COc1cc(-c2cc(=O)c3c(O)cc(O[C@@H]4O[C@H](CO)[C@@H](O)[C@H](O)[C@H]4O)cc3o2)ccc1O [Compound 3, chrysoeriol-7-O-β-D-glucopyranoside] | 20.8 ± 1.76 µM | 18.7 ± 1.25 µM | 0.90 | > 100 µM | > 100 µM | 30.7 ± 4.04 µM | 28.4 ± 1.72 µM | 24.9 ± 2.19 µM | 21.1 ± 0.92 µM | 34.2 ± 2.86 µM | > 100 µM | > 2.92 | – | – | – | – | –
2 | O=c1cc(-c2ccc(O)c(O)c2)oc2cc(O)cc(O)c12 [Compound 6, luteolin] | 11 ± 0.97 µM | 27 ± 1.29 µM | 2.46 | > 100 µM | > 100 µM | 28.3 ± 1.07 µM | 30.4 ± 2.55 µM | 22.7 ± 2.2 µM | 18.9 ± 1.06 µM | 29 ± 1.77 µM | > 100 µM | > 3.45 | 1.07 | 0.83 | – | – | –
3 | OO [H2O2, Hydrogen peroxide] | – | – | – | – | – | – | – | – | – | – | – | – | – | – | 94.30% | – | –
4 | COc1cccc2c1C(=O)c1c(O)c3c(c(O)c1C2=O)C[C@@](O)(C(=O)CO)C[C@@H]3O[C@H]1C[C@H](N)[C@H](O)[C@H](C)O1 [Doxorubicin, reference compound] | 0.02 µM | – | – | 0.13 ± 0.01 µM | 0.79 ± 0.08 µM | – | 1.78 ± 0.08 µM | 0.26 ± 0.03 µM | 0.98 ± 0.07 µM | 4.56 ± 0.48 µM | 52.9 ± 4.09 µM | – | 3.73 | 3.79 | – | 6.14 | S and G2/M phase arrest
5 | O=c1cc(-c2ccc(O)cc2)oc2cc(O[C@@H]3O[C@H](CO)[C@@H](O)[C@H](O)[C@H]3O)cc(O)c12 [Compound 4, Apigenin-7-O-β-D-glucopyranoside] | 10.4 ± 1.17 µM | > 100 µM | > 9.62 | > 100 µM | > 100 µM | > 100 µM | > 100 µM | > 100 µM | > 100 µM | > 100 µM | > 100 µM | – | – | – | – | – | –
